Measured values as given in ChEMBL document CHEMBL1938372, “Design and synthesis of conformationally constrained inhibitors of non-nucleoside reverse transcriptase” (J Med Chem, 2011).
The source made the active and inactive calls. The calls are words filed in the database; no cut-off is given here.

What was measured:
[1] = target: Human immunodeficiency virus type 1 reverse transcriptase (Human immunodeficiency virus 1, UniProt Q72547, Y181C); experiment: Inhibition of Human immunodeficiency virus reverse transcriptase Y181C mutant by SPA assay
Outline: (§1)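 Recombinant HIV-1 RT polymerase scintillation proximity assay run with mutant enzyme, reported as Ki (nM). Values are geometric means of at least two determinations, each within 2-fold of the mean; SEM is given where there were ≥3 determinations.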

[2] = Inhibition of Human immunodeficiency virus reverse transcriptase by SPA assay
[3] = target: Human immunodeficiency virus type 1 reverse transcriptase (Human immunodeficiency virus 1, UniProt Q72547, K103N); experiment: Inhibition of Human immunodeficiency virus reverse transcriptase K103N mutant by SPA assay; outline: as §1
[4] = tested on: Human immunodeficiency virus; experiment: Antiviral activity against Human immunodeficiency virus expressing wild type reverse transcriptase infected in human MT4 cells by p24 antigen assay in the presence of 10% FBS; assay type: functional; conditions: Human immunodeficiency virus 1, MT4; read-out: CIC95
Outline: (§2)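 MT-4 human T-lymphoid cells in RPMI 1640 with either 10% FBS or 50% NHS; CIC95 taken as the concentration inhibiting virus spread/replication by >95%. Geometric mean of at least two determinations, individual values within 2-fold; SEM given when ≥3 determinations.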

MT4 = experiment: Cytotoxicity against human MT4 cells up to 8.3 uM; assay type: cell-based
Outline: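 MT-4 cells in RPMI 1640 with 10% FBS or 50% NHS, run alongside the antiviral CIC95 assay; cytotoxicity checked up to the assay upper limit of 8.3 μM.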

[5] = tested on: Human immunodeficiency virus; experiment: Antiviral activity against Human immunodeficiency virus expressing reverse transcriptase K103N mutant infected in human MT4 cells by p24 antigen assay in the presence of 10% FBS; assay type: functional; conditions: Human immunodeficiency virus 1, MT4; read-out: CIC95
Outline: (§3)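 Antiviral spread assay in MT-4 human T-lymphoid cells kept in RPMI 1640 with 10% FBS. Value is the CIC95, the concentration inhibiting virus replication by >95%. Reported as the geometric mean of at least two determinations, all within 2-fold of the mean. Cytotoxicity was checked up to the assay upper limit of 8.3 μM.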

Rattus norvegicus = experiment: Dose normalised AUC in Sprague-Dawley rat at 10 mg/kg, po by LC-MS analysis; assay type: ADME, organism-based; parameters: dose 10 mg/kg, route oral; conditions: in vivo
Outline: (§4)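 PK in Sprague-Dawley rats (iv solution in DMSO via an indwelling jugular cannula, or oral suspension in aqueous methylcellulose/Methocel) and beagle dogs (iv and oral given crossover, same vehicles). Plasma levels by LC-MS. F from oral versus iv dose-normalized AUC. Average of at least two animals; rat values within 25% of the mean.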

[6] = tested on: Human immunodeficiency virus; experiment: Antiviral activity against Human immunodeficiency virus harboring reverse transcriptase G190A mutant assessed as inhibition of viral replication; assay type: functional, organism-based
Outline: (§5)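 Phenosense cell culture assay against a panel of clinically derived RT mutant viruses in the presence of 10% FBS. IC50 is the compound concentration blocking 50% of viral replication. Each value is the average of two determinations.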

[7] = tested on: Human immunodeficiency virus; experiment: Antiviral activity against wild type Human immunodeficiency virus assessed as inhibition of viral replication; assay type: functional, organism-based
[8] = Half life in Beagle dog at 2 mg/kg, po and 1 mg/kg, iv; assay type: ADME, organism-based, Canis lupus familiaris; conditions: in vivo; outline: as §4
[9] = tested on: Human immunodeficiency virus; experiment: Antiviral activity against Human immunodeficiency virus harboring reverse transcriptase K101E/G190A double mutant assessed as inhibition of viral replication; assay type: functional, organism-based; outline: as §5
[10] = tested on: Human immunodeficiency virus; experiment: Antiviral activity against Human immunodeficiency virus harboring reverse transcriptase K103N/Y181C/G190A triple mutant assessed as inhibition of viral replication; assay type: functional, organism-based; outline: as §5
[11] = tested on: Human immunodeficiency virus; experiment: Antiviral activity against Human immunodeficiency virus expressing wild type reverse transcriptase infected in human MT4 cells by p24 antigen assay in the presence of 50% normal human serum; assay type: functional; conditions: Human immunodeficiency virus 1, MT4; read-out: CIC95; outline: as §2
[12] = tested on: Human immunodeficiency virus; experiment: Antiviral activity against Human immunodeficiency virus harboring reverse transcriptase V106A/G190A/F227L triple mutant assessed as inhibition of viral replication; assay type: functional, organism-based; outline: as §5
[13] = Plasma clearance in Beagle dog at 2 mg/kg, po and 1 mg/kg, iv; assay type: ADME, organism-based, Canis lupus familiaris; outline: as §4
[14] = tested on: Human immunodeficiency virus; experiment: Antiviral activity against Human immunodeficiency virus harboring reverse transcriptase K103N mutant assessed as inhibition of viral replication; assay type: functional, organism-based; outline: as §5
[15] = Half life in Sprague-Dawley rat at 10 mg/kg, po and 2 mg/kg, iv; assay type: ADME, organism-based; conditions: in vivo; outline: as §4
[16] = tested on: Human immunodeficiency virus; experiment: Antiviral activity against Human immunodeficiency virus harboring reverse transcriptase K101E/Y181C/G190A triple mutant assessed as inhibition of viral replication; assay type: functional, organism-based; outline: as §5
[17] = tested on: Human immunodeficiency virus; experiment: Antiviral activity against Human immunodeficiency virus harboring reverse transcriptase Y181C mutant assessed as inhibition of viral replication; assay type: functional, organism-based; outline: as §5
[18] = Volume of distribution in Beagle dog at 2 mg/kg, po and 1 mg/kg, iv; assay type: ADME, organism-based, Canis lupus familiaris; conditions: in vivo; outline: as §4
[19] = Bioavailability in Sprague-Dawley rat at 10 mg/kg, po and 2 mg/kg, iv; assay type: ADME, organism-based; conditions: in vivo; outline: as §4
[20] = tested on: Human immunodeficiency virus; experiment: Antiviral activity against Human immunodeficiency virus harboring reverse transcriptase G190S mutant assessed as inhibition of viral replication; assay type: functional, organism-based; outline: as §5
[21] = tested on: Human immunodeficiency virus; experiment: Antiviral activity against Human immunodeficiency virus harboring reverse transcriptase L100l/K103N/P225P/H triple mutant assessed as inhibition of viral replication; assay type: functional, organism-based; outline: as §5
[22] = tested on: Human immunodeficiency virus; experiment: Antiviral activity against Human immunodeficiency virus harboring reverse transcriptase L100l mutant assessed as inhibition of viral replication; assay type: functional, organism-based; outline: as §5
[23] = Plasma clearance in Sprague-Dawley rat at 10 mg/kg, po and 2 mg/kg, iv; assay type: ADME, organism-based; outline: as §4
[24] = tested on: Human immunodeficiency virus; experiment: Antiviral activity against Human immunodeficiency virus expressing reverse transcriptase Y181C mutant infected in human MT4 cells by p24 antigen assay in the presence of 10% FBS; assay type: functional; conditions: Human immunodeficiency virus 1, MT4; read-out: CIC95; outline: as §3
[25] = Solubility of the compound in water at pH 2; assay type: physicochemical
Outline: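 Water solubility of the solid compound measured at pH 2 and at pH 7.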

[26] = tested on: Human immunodeficiency virus; experiment: Antiviral activity against Human immunodeficiency virus harboring reverse transcriptase Y188L mutant assessed as inhibition of viral replication; assay type: functional, organism-based; outline: as §5
[27] = Bioavailability in Beagle dog at 2 mg/kg, po and 1 mg/kg, iv; assay type: ADME, organism-based, Canis lupus familiaris; conditions: in vivo; outline: as §4
[28] = tested on: Human immunodeficiency virus; experiment: Antiviral activity against multidrug-resistant Human immunodeficiency virus assessed as inhibition of viral replication; assay type: functional, organism-based; outline: as §5
[29] = tested on: Human immunodeficiency virus; experiment: Antiviral activity against Human immunodeficiency virus harboring reverse transcriptase K103N/P225H double mutant assessed as inhibition of viral replication; assay type: functional, organism-based; outline: as §5
Canis familiaris = experiment: Dose normalised AUC in Beagle dog at 2 mg/kg, po by LC-MS analysis; assay type: ADME, organism-based, Canis lupus familiaris; parameters: dose 2 mg/kg, route oral; conditions: in vivo; outline: as §4
[30] = Volume of distribution in Sprague-Dawley rat at 10 mg/kg, po and 2 mg/kg, iv; assay type: ADME, organism-based; conditions: in vivo; outline: as §4

With `N#Cc1cc(Cl)cc(Oc2cc3c(cc2Cl)ncn3Cc2n[nH]c3ncccc23)c1` the Ki [1] was > 100 nM, the Ki [2] was 114 nM and the Ki [3] was > 100 nM. The IC95 [4] was 693 nM, the Activity (MT4) was “Non-toxic” and the IC95 [5] was 732 nM.

With `N#Cc1cc(Cl)cc(Oc2c(Cl)ccc3c2cnn3Cc2n[nH]c3ncccc23)c1` [MK-6186] the AUC/dose (Rattus norvegicus) was 1.6 µM·h, the inhibition [6] was “Active” and the inhibition [7] was “Active”. For the same compound, the half-life [8] was 12.8 h, the inhibition [9] was “Active” and the inhibition [10] was “Active”. The IC95 [11] was 64 nM, the Ki [1] was 0.6 nM and the inhibition [12] was “inactive”. The Ki [2] was 0.34 nM, the clearance [13] was 6.1 mL/min/kg and the Ki [3] was 0.58 nM. For the same compound, the inhibition [14] was “Active”, the half-life [15] was 7.6 h and the inhibition [16] was “Active”. The inhibition [17] was “Active”, the Vd [18] was 6 L/kg and the bioavailability [19] was 76%. The inhibition [20] was “Active”, the inhibition [21] was “Active” and the inhibition [22] was “Active”. For the same compound, the clearance [23] was 18 mL/min/kg, the IC95 [24] was 58 nM and the solubility [25] was < 0.1 µg/mL. The inhibition [26] was “inactive”, the bioavailability [27] was 48% and the IC95 [4] was 11 nM. The inhibition [28] was “Active”, the inhibition [29] was “Active” and the Activity (MT4) was “Non-toxic”. It also gave an AUC/dose (Canis familiaris) of 2.3 µM·h, an IC95 [5] of 15 nM and a Vd [30] of 10.5 L/kg.

With `N#Cc1cc(Cl)cc(Oc2c(Cl)ccc3c2nnn3Cc2n[nH]c3ncccc23)c1` the AUC/dose (Rattus norvegicus) was 0.18 µM·h, the inhibition [6] was “Active” and the inhibition [7] was “Active”. For the same compound, the half-life [8] was 11.3 h, the inhibition [9] was “Active” and the inhibition [10] was “Active”. For the same compound, the IC95 [11] was 23 nM, the Ki [1] was 0.44 nM and the inhibition [12] was “inactive”. For the same compound, the Ki [2] was 0.24 nM, the clearance [13] was 1.6 mL/min/kg and the Ki [3] was 0.43 nM. The inhibition [14] was “Active”, the half-life [15] was 4.8 h and the inhibition [16] was “Active”. The inhibition [17] was “Active”, the Vd [18] was 1.3 L/kg and the bioavailability [19] was 7.3%. For the same compound, the inhibition [20] was “Active”, the inhibition [21] was “Active” and the inhibition [22] was “Active”. For the same compound, the clearance [23] was 14 mL/min/kg, the IC95 [24] was 18 nM and the solubility [25] was < 0.1 µg/mL. For the same compound, the inhibition [26] was “inactive”, the bioavailability [27] was 9.5% and the IC95 [4] was 4.3 nM. For the same compound, the inhibition [28] was “Active”, the inhibition [29] was “Active” and the Activity (MT4) was “Non-toxic”. It also gave an AUC/dose (Canis familiaris) of 0.45 µM·h, an IC95 [5] of 3.8 nM and a Vd [30] of 5.5 L/kg.

In the case of `N#Cc1cc(Cl)cc(Oc2cc3c(cc2Cl)nnn3Cc2n[nH]c3ncccc23)c1`, the Ki [1] is reported as > 900 nM, the Ki [2] is reported as > 300 nM and the Ki [3] is reported as > 300 nM. For the same compound, the IC95 [4] was > 833 nM and the Activity (MT4) was “Non-toxic”.

For `N#Cc1cc(Cl)cc(Oc2cc(NCc3n[nH]c4ncccc34)c(N)cc2Cl)c1`, the Ki [1] was 3.3 nM, the Ki [2] was 2.3 nM and the Ki [3] was 3.8 nM. For the same compound, the IC95 [4] was 24 nM, the Activity (MT4) was “Non-toxic” and the IC95 [5] was 40 nM.

For `N#Cc1cc(Cl)cc(Oc2c(Cl)ccc3c2[nH]c(=O)n3Cc2n[nH]c3ncccc23)c1`, the IC95 [11] was > 833 nM, the Ki [1] was > 300 nM and the Ki [2] was > 300 nM. The Ki [3] was > 600 nM, the IC95 [4] was > 833 nM and the Activity (MT4) was “Non-toxic”.
